In ChEMBL document CHEMBL1135125, “Cytotoxic alpha-bromoacrylic derivatives of low molecular weight” (Bioorg Med Chem Lett, 2002):

Legend:
L1210 = test: In vitro cytotoxicity against L1210 murine leukemia cells after 48 hr of continuous exposure; assay type: functional, cell-based; conditions: Mus musculus, L1210, 48 h
Outline: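 L1210 murine leukaemia cells (from NCI) under continuous drug exposure for 48 h; IC50 taken from dose–response curves, mean±SE of at least two experiments.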

Caco-2 = test: Caco-2 cell permeability coefficient was determined after 120 min of incubation; assay type: functional, cell-based; conditions: Homo sapiens
Outline: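 Caco-2 cells grown 21 days on permeable polycarbonate transwell filters; apparent permeability coefficient measured after 120 min incubation per a published method; total compound recovery calculated at end of experiment.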

Mus musculus [1] = test: Median survival time of mice injected with L1210 cells intravenously versus untreated mice at an optimal (non toxic) dose of 25 mg/kg; assay type: functional; conditions: route intravenous
Mus musculus [2] = test: Median survival time of mice injected with L1210 cells intraperitoneally versus untreated mice at an optimal (non toxic) dose of 12.5 mg/kg; assay type: functional; conditions: route intraperitoneal
Mus musculus [3] = test: Median survival time of mice injected with L1210 cells intravenously versus untreated mice at an optimal (non toxic) dose of 100 mg/kg; assay type: functional; conditions: route intravenous
Mus musculus [4] = test: Median survival time of mice injected with L1210 cells intravenously versus untreated mice at an optimal (non toxic) dose of 50 mg/kg; assay type: functional; conditions: route intravenous
Mus musculus [5] = test: Median survival time of mice injected with L1210 cells intravenously versus untreated mice at an optimal (non toxic) dose of 12.5 mg/kg; assay type: functional; conditions: route intravenous

For `C=C(Br)C(=O)Nc1cc(C(=O)Nc2cc(C(=O)Nc3cc(C(=O)NCCN=C(N)N)n(C)c3)n(C)c2)n(C)c1`, which IC50 (L1210) is on record?
The IC50 was 27 nM.

`C=C(Br)C(=O)Nc1cc(C(=O)Nc2ccccc2)n(C)c1` was tested. Which Papp (Caco-2) did it give?
The Papp was 1.2 ×10⁻⁶ cm/s.

What about the IC50 (L1210) of the same molecule?
The IC50 was 43 nM.

What about the T/C (Mus musculus [1]) of the same molecule?
The T/C was 100%.

With `C=CC(=O)Nc1cc(C(=O)Nc2cc(C(=O)Nc3cc(C(=O)Nc4cc(C(=O)NCCC(=N)N)n(C)c4)n(C)c3)n(C)c2)n(C)c1` as the molecule, how does the IC50 (L1210) read?
Its IC50 is 2000 nM.

For `C=C(Br)C(=O)Nc1cc(C(=O)Nc2cc(C(=O)Nc3cc(C(=O)Nc4cc(C(=O)NCCC(=N)N)n(C)c4)n(C)c3)n(C)c2)n(C)c1`, which Papp (Caco-2) is on record?
Its Papp is 38.2 ×10⁻⁶ cm/s.

Which results are given for `C=C(Br)C(=O)Nc1cc(C(=O)Nc2cc(C(=O)Nc3cc(C(=O)NCCC(=N)N)n(C)c3)n(C)c2)n(C)c1.Cl`?
Papp (Caco-2): 15.2 ×10⁻⁶ cm/s; T/C (Mus musculus [2]): 175%

How did the IC50 (L1210) turn out when `C=C(F)C(=O)Nc1cc(C(=O)Nc2cc(C(=O)Nc3cc(C(=O)Nc4cc(C(=O)NCCC(=N)N)n(C)c4)n(C)c3)n(C)c2)n(C)c1` was run?
Its IC50 is greater than 800 nM.

For `C=C(Br)C(=O)Nc1ccc(C(=N)N)cc1`, which Papp (Caco-2) is on record?
Its Papp is 3.9 ×10⁻⁶ cm/s.

What about the IC50 (L1210) of the same molecule?
Its IC50 is greater than 5000 nM.

`C=C(Br)C(=O)Nc1cc(C(=O)Nc2cc(C(=O)NCCC(=N)N)n(C)c2)n(C)c1` was tested. Which Papp (Caco-2) did it give?
The Papp was 5.58 ×10⁻⁶ cm/s.

And the IC50 (L1210)?
The IC50 was 1300 nM.

What does the source list for `C=C(Br)C(=O)Nc1cc(C(=O)NCCC#N)n(C)c1`?
IC50 (L1210): 51.9 nM; T/C (Mus musculus [3]): 100%

`C=C(Br)C(=O)Nc1ccc(F)cc1` was tested. Which IC50 (L1210) did it give?
The IC50 was 58.6 nM.

And the T/C (Mus musculus [4])?
Its T/C is 100%.

With `C=C(Br)C(=O)Nc1cc(C(=O)Nc2cc(C(=O)Nc3cc(C(=O)Nc4cc(C(=O)NCCN=C(N)N)n(C)c4)n(C)c3)n(C)c2)n(C)c1` as the molecule, how does the IC50 (L1210) read?
Its IC50 is 1.8 nM.

With `C=C(Br)C(=O)Nc1cc(C(=O)Nc2cc(C(=O)NCCN=C(N)N)n(C)c2)n(C)c1` as the molecule, how does the IC50 (L1210) read?
Its IC50 is greater than 500 nM.

Which results are given for `C=C(Br)C(=O)Nc1ccc(N(C)C)cc1.Cl`?
IC50 (L1210): 54 nM; T/C (Mus musculus [1]): 100%

With `C=C(F)C(=O)Nc1cc(C(=O)Nc2ccccc2)n(C)c1` as the molecule, how does the Papp (Caco-2) read?
The Papp was 39.6 ×10⁻⁶ cm/s.

What about the IC50 (L1210) of the same molecule?
Its IC50 is greater than 5000 nM.

Which IC50 (L1210) does the source give for `C=C(Br)C(=O)Nc1ccccc1` here?
The IC50 was 36.8 nM.

What about the T/C (Mus musculus [5]) of the same molecule?
Its T/C is 117%.

Which Papp (Caco-2) does the source give for `C=C(Br)C(=O)Nc1cc(C(=O)NCCC(=N)N)n(C)c1` here?
The Papp was 0.69 ×10⁻⁶ cm/s.

And the IC50 (L1210)?
Its IC50 is greater than 2500 nM.
